{"data": "Published values gathered from unrelated publications", "target": "Rhodopsin kinase GRK1 (GRK1, Homo sapiens, UniProt Q15835)", "Sequence (Q15835 1-563, as in one of the studies)": "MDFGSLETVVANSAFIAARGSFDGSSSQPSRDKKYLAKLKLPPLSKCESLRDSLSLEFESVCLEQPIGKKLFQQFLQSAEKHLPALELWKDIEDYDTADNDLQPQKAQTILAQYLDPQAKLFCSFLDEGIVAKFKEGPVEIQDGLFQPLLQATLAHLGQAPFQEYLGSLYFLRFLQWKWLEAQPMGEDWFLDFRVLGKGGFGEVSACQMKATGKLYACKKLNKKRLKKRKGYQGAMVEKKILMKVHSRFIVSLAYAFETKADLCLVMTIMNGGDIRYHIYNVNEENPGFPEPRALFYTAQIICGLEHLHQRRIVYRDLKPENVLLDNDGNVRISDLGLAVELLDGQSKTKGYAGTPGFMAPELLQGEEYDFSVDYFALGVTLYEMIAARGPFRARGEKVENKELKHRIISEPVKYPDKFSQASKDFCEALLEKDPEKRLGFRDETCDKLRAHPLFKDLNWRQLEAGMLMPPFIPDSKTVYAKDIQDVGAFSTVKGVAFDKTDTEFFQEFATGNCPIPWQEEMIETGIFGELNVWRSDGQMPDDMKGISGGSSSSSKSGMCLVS", "note": "Protocols differ between the studies behind these lines."}
{"SMILES": "Nc1ncc2c(n1)-c1c([nH]c3ccc(C#CC4CC4)cc13)CCCC2", "read-out": "binding", "method": "competition with immobilised ligand", "tested at": "1 µM", "remaining binding": "90%"}
{"SMILES": "C[C@H]1CCN(c2nccc(-c3cnn4ncccc34)n2)C1", "read-out": "binding", "tested at": "1 µM", "remaining binding": "74%"}
{"SMILES": "CS(=O)(=O)N1CCCC(NC(=O)[C@H](CCC2CCCCC2)NC(=O)c2ccc(CNc3ncnc4c3nnn4-c3ccccc3)cc2)C1 (stereo partly shown)", "read-out": "cell-free assay", "method": "competition with immobilised ligand", "tested at": "0.1 µM", "remaining binding": "94%"}
{"SMILES": "c1cnn2ncc(-c3ccnc(N4CCC45COC5)n3)c2c1", "read-out": "binding", "tested at": "1 µM", "remaining binding": "61%"}
{"SMILES": "C[C@@H](c1ccc(-n2cnc3c(N)ncnc32)cc1)N1CCc2nn(C)c(Cc3ccccc3)c2C1=O", "read-out": "binding", "method": "competition with immobilised ligand", "tested at": "0.1 µM", "remaining binding": "76%"}
{"SMILES": "N[C@H]1CCN(c2nccc(-c3cnn4ncccc34)n2)C1", "read-out": "binding", "tested at": "1 µM", "remaining binding": "100%"}
{"SMILES": "C[C@@]1(Cc2ccc(C#N)cc2)C(=O)N(c2cc(Cl)cc(Cl)c2)c2ncc(C(=O)NC3(c4nc(C5CCC5)no4)CC3)n21", "read-out": "cell-free assay", "method": "competition with immobilised ligand", "tested at": "1 µM", "remaining binding": "100%"}
{"SMILES": "CCN1CCN(Cc2ccc(C(=O)Nc3ccc(C)c(Oc4ccc5c(c4)CC(=O)N5)c3)cc2C(F)(F)F)CC1", "read-out": "binding", "method": "competition with immobilised ligand", "tested at": "1 µM", "remaining binding": "100%"}
{"SMILES": "COc1cnc(Nc2cccc(S(N)(=O)=O)c2)nc1N1CCN(c2ccccc2)CC1", "read-out": "binding", "method": "competition with immobilised ligand", "tested at": "1 µM", "remaining binding": "99%"}
{"SMILES": "O=C(NCCCN1CCOCC1)c1ccc(Nc2nccc(-c3cc4ccccc4s3)n2)cc1", "read-out": "binding", "method": "competition with immobilised ligand", "tested at": "1 µM", "remaining binding": "74%"}
{"SMILES": "O=C(Nc1c[nH]nc1C(=O)NC1CCNCC1)c1cc(F)cc(F)c1", "read-out": "binding", "method": "competition with immobilised ligand", "tested at": "1 µM", "remaining binding": "83%"}
{"SMILES": "CN([C@@H]1CCc2c(CC(=O)O)c3cc(S(C)(=O)=O)ccc3n2C1)S(=O)(=O)c1ccc(F)cc1", "read-out": "cell-free assay", "method": "competition with immobilised ligand", "tested at": "1 µM", "remaining binding": "70%"}
{"SMILES": "CN(CCCC(F)(F)F)c1nccc(-c2cnn3ncccc23)n1", "read-out": "binding", "tested at": "1 µM", "remaining binding": "100%"}
{"SMILES": "Cn1cc(Cl)c2c(Oc3c(F)cc(Nc4cc(Cl)nc(N)n4)cc3F)ccnc21", "read-out": "cell-free assay", "method": "competition with immobilised ligand", "tested at": "0.1 µM", "remaining binding": "92%"}
{"SMILES": "CN(C)c1nccc(-c2cnn3ncccc23)n1", "read-out": "binding", "tested at": "1 µM", "remaining binding": "79%"}
{"SMILES": "Cc1cnc(Nc2ccc(C(=O)N3CCC(N4CCCC4)CC3)cc2)nc1-c1cc2ccccc2s1", "read-out": "binding", "method": "competition with immobilised ligand", "tested at": "1 µM", "remaining binding": "64%"}
{"SMILES": "CN(C(=O)c1ccccc1)c1cc(N(C)c2ccc3c(c2)CCc2ccc(C(=O)NCCN4CCOCC4)cc2C3=O)ccc1F", "read-out": "cell-free assay", "method": "competition with immobilised ligand", "tested at": "1 µM", "remaining binding": "93%"}
{"SMILES": "O=C(c1ccc(Nc2nccc(-c3cc4ccccc4s3)n2)cc1)N1CCC(N2CCCC2)CC1", "read-out": "binding", "method": "competition with immobilised ligand", "tested at": "1 µM", "remaining binding": "93%"}
{"SMILES": "CS(=O)(=O)c1cc(C2(NC(=O)c3cncc4c3cnn4-c3ccc(F)cc3)CC2)ccn1", "read-out": "cell-free assay", "method": "competition with immobilised ligand", "tested at": "1 µM", "remaining binding": "87%"}
